Assay results pooled from the literature.
Each line is one published result; the experiments were not run side by side.
Target: ALK tyrosine kinase receptor (ALK, Homo sapiens, UniProt Q9UM73)

Compound	assay	setting	IC50
Cc1cc(-c2cccc(Cl)c2)n[nH]1	enzyme activity, inhibitor, TR-FRET		66 µM
CC(C)(C)n1nc(-c2cnc3cc(OC4CC4)ccc3c2)c(C(N)=O)c1N	cell-free assay		> 10 µM
Cc1cc(-c2cc(C#N)ccc2O[C@@H]2C[C@@H]2c2ccc(F)cc2F)n[nH]1	enzyme activity, inhibitor, TR-FRET		1.3 µM
COc1cccc(Nc2cnc3[nH]c4ccc(CCc5ccccc5)cc4c3c2)c1	enzyme activity, inhibitor, ELISA		> 10 µM
COc1ccc2c(Oc3ccc4c(C(=O)Nc5ccccc5N)cccc4c3)ccnc2c1	enzyme activity, inhibitor		> 0.5 µM
Cc1cc(-c2cccc(C#N)c2)n[nH]1	enzyme activity, inhibitor, TR-FRET		51 µM
Clc1cnc2[nH]c3ccc(-c4ccc(N5CCOCC5)cn4)cc3c2c1	enzyme activity, inhibitor, ELISA		> 10 µM
C=CC(=O)Nc1cc(Nc2nccc(Nc3cc(Cl)c(F)cc3C(C)(C)O)n2)c(OC)cc1N1CC[C@@H](N(C)C)C1	enzyme activity, inhibitor	with preincubation	1.17 µM
Cc1cc(Nc2cc(CN3CCOCC3)c3nc(C)c(Cc4ccc(Cl)cc4F)n3n2)n[nH]1	enzyme activity, inhibitor, TR-FRET		0.138 µM
Cc1cc(-c2ccnc(C#N)c2)n[nH]1	enzyme activity, inhibitor, TR-FRET		130 µM
c1ccc(CCc2ccc3[nH]c4ncc(-c5ccc6c(c5)OCO6)cc4c3c2)cc1	enzyme activity, inhibitor, ELISA		> 10 µM
CC(C)(C)n1nc(-c2ccc3nc(OC4CC4)ccc3c2)c(C(N)=O)c1N	cell-free assay		> 10 µM
O=[N+]([O-])c1cccc(-c2cnc3[nH]c4ccccc4c3c2)c1	enzyme activity, inhibitor, ELISA		> 10 µM
CCn1ncc2c1-c1cnc(N)c(c1)O[C@H](C)c1cc(F)ccc1-c1nn(C)nc1C2	enzyme activity, inhibitor, radiometric		0.0011 µM
